Assay outcomes from PubChem.
TCR CD3 inh: blocks the human TCR-CD3 interaction; TAMRA-labeled TCR probe fluorescence, biochemical; actives 0.37% (n = 360,000); inhibition, % at 9.4 µM; in the data active means inhibition above about 19%;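 further: recombinant mutant TCR 2C K166C tagged with TAMRA read by polarization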
PRMT1 FP inh: blocks human protein arginine methyltransferase 1. Q99873. inhibition, % at 2.79 µM. actives 1.3% (n = 370,000). recombinant PRMT1, activity-based probe fluorescence polarization;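 active means inhibition above about 21% made by adding two undisclosed values, limit read from the data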
SIAE primary: inhibitors of human sialic acid acetylesterase SIAE. actives 0.69% (n = 370,000). Q9HAT2. SIAE FP-Rh probe binding, fluorescence polarization. inhibition, % at 9.66 µM;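 active means inhibition above a cutoff: mean of compounds within the control limits plus 3 SD of those, cut at about 17% in these data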
mABHD4 FP: ABHD4 (mouse) inhibition, primary FP screen; Q8VD66; purified mABHD4, FP-Rh probe fluorescence polarization; inhibition, % at 8.92 µM; actives 0.54% (n = 370,000); AID 720543;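 active means inhibition exceeding the mean over every tested compound plus 3 SD, cut at about 30% in these data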
Target sequence (Q8VD66 whole entry, looked up): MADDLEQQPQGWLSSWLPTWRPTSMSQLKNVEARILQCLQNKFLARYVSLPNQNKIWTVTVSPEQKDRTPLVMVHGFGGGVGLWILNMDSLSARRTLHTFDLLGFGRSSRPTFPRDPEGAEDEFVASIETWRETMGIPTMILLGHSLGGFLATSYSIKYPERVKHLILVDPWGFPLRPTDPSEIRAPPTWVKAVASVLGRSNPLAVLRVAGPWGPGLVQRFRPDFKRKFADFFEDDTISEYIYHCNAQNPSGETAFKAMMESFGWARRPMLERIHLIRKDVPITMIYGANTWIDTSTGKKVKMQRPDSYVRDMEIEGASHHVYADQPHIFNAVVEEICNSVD
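Assay system: mouse ABHD4 enzyme, wild type / Also added: fluorescent activity-based probe FP-Rh / Doses: single nominal dose of 8.92 µM, 0.89% DMSO final / Timing: 45 min compound pre-incubation plus 60 min probe step, 25 °C / Signal: FP readout, ex 525 nm / em 598 nm / Control set: S159A mutant/DMSO as 100%, compound-well median as 0%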
HTRA1 inh: inhibitors of human serine peptidase HTRA1 | recombinant HTRA1, FP-rhodamine activity-based probe, fluorescence polarization | Q92743 | actives 0.5% (n = 340,000) | inhibition, % at 5.96 µM; in the data active means inhibition above about 36%
SIAE confirm: confirmation of human SIAE inhibitors | actives 13% (n = 2,300) | shares compounds with SIAE primary | inhibition, % at 9.66 µM | SIAE FP-Rh activity-based probe, fluorescence polarization;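 active means mean inhibition of the replicates above the hit cutoff set in the primary screen, cut at about 17% in these data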;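 further: inhibitors lower polarization as more probe stays unbound to SIAE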
Each line names hits and unclear results; the compound was inactive in the other large screens (follow-up assays come after a bar, where shown); ! = not active in a repeat. Hits are enriched below; roughly 2.7% of the tested compounds scored in any of these assays.

CCC1(CC)CNC(=O)NC1	none
Oc1cccc(-c2nc3ccccc3s2)c1	none
Cc1cc(N=Cc2c(O)n(-c3cccc(C(F)(F)F)c3)c(=O)c3ccccc23)no1	SIAE primary 21 | SIAE confirm inactive
COC(=O)C1=C(C)N(Cc2ccccc2)C(=NCc2cccc(C(F)(F)F)c2)N[C@H]1c1cccc(C(F)(F)F)c1	none (no result: TCR CD3 inh, PRMT1 FP inh, SIAE primary, mABHD4 FP)
CC(C)=C1C(=O)NN(c2cccc(Cl)c2)C1=O	none
O=C(c1cccc(S(=O)(=O)N2CCCC2)c1)N1CCN(Cc2ccccc2)CC1	none
O=C(CCl)N1c2ccccc2SCC1c1ccccc1 (stereo not given)	SIAE primary 19 | SIAE confirm inactive
COc1cc(/C=N/NC(=O)C2COc3ccccc3O2)ccc1O (stereo not given)	SIAE primary 20 | SIAE confirm inactive
Nc1ncnc2c1ncn2[C@@H]1O[C@H](C(=O)N[C@@H](CCc2ccccc2)C(=O)N2CCN(CC(=O)N3CCCC3)CC2)[C@@H](O)[C@H]1O	SIAE primary 29 (no result: HTRA1 inh) | SIAE confirm 121
C/C(=N\N=c1/sc2ccccc2n1C)c1ccc(N2CCOCC2)cc1	SIAE primary 19 | SIAE confirm inactive
COc1ccc(NC(=O)c2ccc(-c3ccc([N+](=O)[O-])cc3)o2)cc1OC	SIAE primary 19.0 | SIAE confirm inactive
O=C(NCc1cccs1)c1cccc(Nc2nc3ccc(Br)cc3[nH]2)c1	SIAE primary 43 | SIAE confirm 22
Cc1ccc2nc(SCC(=O)N3CCCc4ccccc43)nc(=O)n2c1	none
CCOc1ccc(/C=N/NC(=S)NC2CC3CC2C2C=CCC32)cc1 (stereo not given)	none (no result: HTRA1 inh)
CC1(C)Cc2c(c(-c3ccccc3)[nH]c(=O)c2C#N)CS1	none
COCCCNS(=O)(=O)c1cc2c3c(c1)C(C)C(=O)N3CCC2 (stereo not given)	none
CC(C)=CCc1cc(-c2oc3cc(O)cc(O)c3c(=O)c2O)ccc1O	SIAE primary 23 | SIAE confirm inactive
COc1ccc(C=NNC(=O)c2ccccc2NS(=O)(=O)c2cccs2)cc1O	none
Cc1cc(Cl)ccc1NC(=O)/N=C1/NC(=O)CS1	none (no result: HTRA1 inh)
Cc1cc2c(cc1C)N(C(=O)CSc1nncn1C)C(C)(C)c1ssc(=S)c1-2	none
Oc1ccccc1/C=N/NC(=S)NC1CC2CCC1C2 (stereo not given)	none
Nc1ccc(C(=O)N/N=C/c2sc(N3CCOCC3)nc2-c2ccccc2)cc1	SIAE primary 17 | SIAE confirm inactive
COc1ccc(/C=C/C(=O)NC(=S)NNC(=O)Cc2cccs2)cc1	none
O=C(NCc1ccc(Cl)cc1)c1cc2ccccn2n1	SIAE primary 54 | SIAE confirm inactive
CC(=O)Nc1nonc1NC(=O)COc1ccccc1	none
O=S(=O)(NC1CCCc2ccccc21)c1cnc[nH]1 (stereo not given)	SIAE primary 26.3 | SIAE confirm inactive
COC(=O)c1cc2c(c3c4cc(OC)ccc4n(S(=O)(=O)c4cccc(C)c4)c13)C(=O)N(Cc1ccc(C(F)(F)F)cc1)C2	none (no result: HTRA1 inh)
O=C(/C=N/O)Nc1ccc2sc3ccccc3c2c1	SIAE primary 61.4 | SIAE confirm 49.6
O=C(NCc1ccccc1)c1cc(C2CCCCN2S(=O)(=O)c2cccs2)on1 (stereo not given)	none (no result: HTRA1 inh)
O=[N+]([O-])c1ccc(/C=N/Nc2ccnc3cc(Cl)ccc23)o1	SIAE primary 20 | SIAE confirm inactive
O=C(CCl)N1c2ccccc2OCC1c1ccccc1 (stereo not given)	none
CC1CCC2(CCC(=O)N2CCCOC(=O)NC(C)(C)C)CC1 (stereo not given)	SIAE primary 47 (no result: TCR CD3 inh, HTRA1 inh) | SIAE confirm inactive
Cc1sc(N/N=C/c2cccnc2)nc1-c1ccccc1	SIAE primary 17 | SIAE confirm inactive
CNC(=O)COc1ccc(Cl)c2cccnc12	none
O=C(NCC[C@H]1CC[C@H](NS(=O)(=O)c2ccccc2F)[C@@H](CO)O1)c1ccc(F)cc1	none (no result: HTRA1 inh)
O=c1[nH][nH]c(=O)c2cc([N+](=O)[O-])ccc12	SIAE primary 18! | SIAE confirm inactive
O=C(c1ccc(Cn2c(=O)[nH]c3ccccc3c2=O)cc1)N1CCN(c2ccccn2)CC1	none
N#C/C(=C\c1cc2ccccc2nc1N1CCOCC1)C(=O)Nc1ccc(N2CCOCC2)cc1	SIAE primary 20 | SIAE confirm inactive
O=C(Nc1ccc(-n2cccn2)cc1)C1CCCCN1Cc1cccc2c1OCO2 (stereo not given)	none
CC[C@@H](CCCc1ccccc1OC)CCS(=O)(=O)C(C)(C)C	none (no result: TCR CD3 inh, HTRA1 inh)
CCOC(=O)C(NC(=O)CC)(N1CCc2ccccc2C1)C(F)(F)F (stereo not given)	SIAE primary 20 | SIAE confirm inactive
Cc1csc(=O)n1CC(=O)OCC(=O)NC(C)c1ccc(F)cc1 (stereo not given)	SIAE primary 19 | SIAE confirm inactive
Cc1[nH]c(C)c(C(=O)/C=C/c2ccc([N+](=O)[O-])cc2)c1C	SIAE primary 25 | SIAE confirm inactive
Cc1ccc(S(=O)(=O)N2CCOCC2)cc1NC(=O)COC(=O)Cn1c(C)csc1=O	none
COC(=O)C1CCN(C2CN(Cc3cn(Cc4ccc(C(F)(F)F)cc4)nn3)S(=O)(=O)C2)CC1 (stereo not given)	none (no result: HTRA1 inh)
Nn1c(SCC(=O)Nc2ccc(S(=O)(=O)N3CCCC3)cc2)nnc1C(F)(F)F	SIAE primary 17 | SIAE confirm inactive
CCOC(=O)COc1cc(N2C(=O)CSCC2=O)c(Cl)cc1Cl	SIAE primary 71 | SIAE confirm inactive
Cc1c(N2C(=O)/C(=C3/C(=O)N(C)c4ccccc43)SC2=S)c(=O)n(-c2ccccc2)n1C	none
O=C(CNc1ccc2ccccc2c1)N/N=C/c1ccc(OC(=O)/C=C/c2ccco2)cc1	SIAE primary 22 | SIAE confirm inactive
O=C(N1CCOCC1)N1CC[C@H]2[C@H](CCCN2Cc2ccccc2)C1	none (no result: TCR CD3 inh, HTRA1 inh)
CC(C)[C@@H](CO)NC(=O)[C@H]1O[C@@H](n2cnc3c(N)ncnc32)[C@H](O)[C@@H]1O	none (no result: HTRA1 inh)
CCN1C(=O)/C(=C2/Sc3ccccc3N2CC)S/C1=N\c1ncn[nH]1	SIAE primary 19 | SIAE confirm inactive
Cn1nnnc1SCC(=O)Nc1ccc(C(=O)N2CCN(Cc3ccccc3F)CC2)cc1	SIAE primary 18 | SIAE confirm inactive
CC1=CC(C)(C)Nc2ccc(OC(=O)CN3C(=O)c4cccc5cccc(c45)C3=O)cc21	SIAE primary 19 | SIAE confirm inactive
